This note sets out measurements from ChEMBL document CHEMBL1255558, “Bis-alkylamine quindolone derivatives as new antimalarial leads” (Bioorg Med Chem Lett, 2010).

One data set concerns Plasmodium falciparum. Briefly: Antimalarial activity against chloroquine-resistant Plasmodium falciparum W2. The format is functional, organism-based. Put shortly: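 Ring-stage parasites (1% parasitaemia in human red cells, sorbitol-synchronised) exposed to compounds for 48 h at 37 °C in RPMI-1640 with 25 mM HEPES pH 7.4 and 10% heat-inactivated human serum. Cells then fixed in 2% HCHO/PBS, stained with 1 nM YOYO-1 in PBS containing 100 mM NH₄Cl and 0.1% Triton X-100, and counted by flow cytometry (ex 488/em 520 nm). IC50 derived by curve fitting.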

Data set [1] in a line: Cytotoxicity against human HepG2A16 cells. The format is cell-based. Put shortly:
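HepG2 A16 human hepatic cells seeded at 1 × 10⁴ cells/well and exposed to a range of concentrations for 48 h under standard culture conditions. IC₅₀ (50% growth inhibition) read from plots of degree of cell injury against concentration.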

Data set [2] can be described thus: Selectivity ratio of IC50 for human HepG2A16 cells to IC50 for Plasmodium falciparum W2. The format is ADME. The gist of the method: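 Ratio of HepG2 A16 cytotoxicity IC₅₀ (48 h) to W2 IC₅₀. The W2 assay used sorbitol-synchronized ring stages at 1% parasitemia in human RBCs, 48 h at 37 °C in RPMI-1640 with 25 mM HEPES pH 7.4 and 10% heat-inactivated human serum. Cells were then fixed in 2% HCHO, stained with 1 nM YOYO-1 and counted by flow cytometry.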

The nature of data set [3]: Binding to hematin monomer.

Some results are limits rather than exact numbers.

As for `CCN(CC)CCOc1c2ccccc2nc2c1[nH]c1ccccc12`, the IC50 turned out to be 2.64 µM with Plasmodium falciparum and 9 µM in data set [1]. The selectivity ratio in data set [2] worked out at 3.6. This compound came in with a log Kass in data set [3] of 5.

Turning to `CCN(CC)CCOc1c2ccc(Cl)cc2nc2c3cc(Cl)ccc3n(CCN(CC)CC)c12`, the IC50 in the data set with Plasmodium falciparum was determined as 0.051 µM; in data set [1] it was 5 µM. Besides, the selectivity ratio in data set [2] was determined as 98. The same compound had a log Kass in data set [3] of 5.2.

On to `CCN(CC)CCn1c2ccc(Cl)cc2c2c1c(=O)c1ccc(Cl)cc1n2CCN(CC)CC`, for which the IC50 with Plasmodium falciparum amounted to 0.334 µM; in data set [1], 11 µM. Further, the selectivity ratio in data set [2] came to 31. For the same compound, the log Kass in data set [3] stood at 5.1.

On to `CCN(CC)CCOc1c2ccc(Cl)cc2nc2c3ccccc3n(CCN(CC)CC)c12`, for which the values for the IC50 (in the data set with Plasmodium falciparum; in data set [1]) were 0.186 µM and 8 µM, respectively. The selectivity ratio in data set [2] is 44. Also, the log Kass in data set [3] turned out to be 4.9.

For the compound `CCN(CC)CCOc1c2ccccc2nc2c3ccccc3n(CCN(CC)CC)c12`, the IC50 came out at 0.539 µM with Plasmodium falciparum and 7 µM in data set [1]. In data set [2], the selectivity ratio is 12. The log Kass in data set [3] was determined as 4.9.

`CCN(CC)CCOc1c2ccc(Cl)cc2nc2c1[nH]c1ccccc12` gave an IC50 with Plasmodium falciparum of 1.33 µM. Also, in data set [3], the log Kass amounted to 5.1.

Regarding `CCN(CC)CCn1c2ccccc2c2c1c(=O)c1ccccc1n2CCN(CC)CC`, the IC50 came to 0.267 µM with Plasmodium falciparum and 4.33 µM in data set [1]. In addition, the selectivity ratio in data set [2] is 16. The compound further came in with a log Kass in data set [3] of 4.9.

Consider `O=c1c2ccc(Cl)cc2[nH]c2c1[nH]c1ccc(Cl)cc12`, for which, in the data set on Plasmodium falciparum, the IC50 was more than 10 µM. Moreover, the log Kass in data set [3] worked out at 4.9.

`O=c1c2ccc(Cl)cc2[nH]c2c1[nH]c1ccccc12`: the IC50 in the data set on Plasmodium falciparum is 8.42 µM. Besides, the log Kass in data set [3] came to 5.

With `O=c1c2ccccc2[nH]c2c1[nH]c1ccccc12`, the results for the IC50 (with Plasmodium falciparum; in data set [1]) were more than 10 µM and 21 µM, respectively. The selectivity ratio in data set [2] is less than 2. This compound displayed a log Kass in data set [3] of 4.7.

As to `CCN(CC)CCn1c2ccccc2c2c1c(=O)c1ccc(Cl)cc1n2CCN(CC)CC`, the IC50 in the data set on Plasmodium falciparum was 0.202 µM; in data set [1], 7 µM. In addition, the selectivity ratio in data set [2] was 33. In data set [3], this compound came in with a log Kass of 4.9.

`CCN(CC)CCOc1c2ccc(Cl)cc2nc2c1[nH]c1ccc(Cl)cc12` showed an IC50 in the data set with Plasmodium falciparum of 0.55 µM.
